Series [1] can be described thus: Cytotoxicity against HNDF cells harboring wild type p53 assessed as reduction in cell viability after 48 hrs by 7AAD-staining based FACS analysis. Conditions: human, HNDF cells harboring wild type p53; read-out: LD50. In kind it is toxicity. In a few lines:
(§1)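 Cells were exposed for 48 h to compound titrations from 0 to 5000 nM. Cell death was read out by 7AAD staining, and the LD50 was taken from dose-response curves. n=3.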
(In general: In flow cytometry, cells or beads pass a laser one at a time.)

Series [2] in a line: Terminal half life in human plasma at 20 mg/m2 iv, administered for 2 to 10 mins after dexamethasone addition by LC-MS/MS analysis. Conditions: read-out: beta t1/2. The class given is ADME, cell-free.
Series [3] can be described thus: Cytotoxicity against human IMR90 cells harboring wild type p53 assessed as reduction in cell viability after 48 hrs by 7AAD-staining based FACS analysis. In kind it is toxicity, IMR-90. Conditions: IMR90 cells harboring wild type p53, read-out: LD50. In a few lines: as §1
Series [4] in a line: Cytotoxicity against human MDA-MB-468 cells harboring mutant p53 assessed as reduction in cell viability after 48 hrs by 7AAD-staining based FACS analysis. Conditions: MDA-MB-468, 48 h, read-out: LD50 (the source's name). The class given is functional. The essentials:
as §1

Series [5] is described as follows: Cytotoxicity against human U266 cells harboring mutant p53 assessed as reduction in cell viability after 48 hrs by 7AAD-staining based FACS analysis. In kind it is functional. Conditions: U-266, 48 h, read-out: LD50 (the source's name). In a few lines:
as §1

The nature of series [6]: Inhibition of trypsin like activity of rabbit 20S proteasome using Bz-Val-Gly-Arg-AMC as substrate preincubated for 15 mins followed by substrate addition measured after 2 hrs by fluorescence-based assay. Also on record: species or system Oryctolagus cuniculus.
Series [7] concerns MDA-MB-468. The experiment in a line: Inhibition of 26S proteasome in human MDA-MB-468 cells assessed as accumulation of high molecular weight polyubiquitin-conjugated proteins at 35 nM after 4 hrs by Western blot analysis. In kind it is cell-based. Background: In western blotting, separated proteins are transferred to a membrane and probed.
Series [8] can be described thus: Cytotoxicity against human MCF7 cells harboring wild type p53 assessed as reduction in cell viability after 48 hrs by 7AAD-staining based FACS analysis. In kind it is functional. As to conditions: MCF7, 48 h, read-out: LD50 (the source's name). In a few lines: as §1
Series [9] is described as follows: Inhibition of bovine alpha chymotrypsin using Ala-Ala-Phe-7-AMC as substrate measured for 10 mins by spectrophotometric analysis. Further details: species or system Bos taurus. In a few lines:
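Enzyme was bovine α-chymotrypsin. Compounds were tested up to a top concentration of 25000 nM. Ki values are the mean of three separate experiments, with variation between experiments below ±10%.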

Series [10] is described as follows: Cytotoxicity against human WE68 cells harboring wild type p53 assessed as reduction in cell viability after 48 hrs by 7AAD-staining based FACS analysis. The class given is functional. As to conditions: WE68, 48 h, read-out: LD50 (the source's name). The essentials:
as §1

Series [11] is described as follows: Cytotoxicity against human LCL cells harboring wild type p53 assessed as reduction in cell viability after 48 hrs by 7AAD-staining based FACS analysis. In kind it is toxicity. As to conditions: LCL cells harboring wild type p53, read-out: LD50. The essentials:
as §1

A short description of series [12]: Inhibition of caspase like activity of rabbit 20S proteasome using Ac-nLPnLD-AMC as substrate preincubated for 15 mins followed by substrate addition measured after 2 hrs by fluorescence-based assay. Further details: species or system Oryctolagus cuniculus.
Series [13] can be described thus: Cytotoxicity against p53 deficient human SKOV3 cells assessed as reduction in cell viability after 48 hrs by 7AAD-staining based FACS analysis. The class given is functional. As to conditions: SK-OV-3, 48 h, read-out: LD50 (the source's name). The essentials:
as §1

Series [14] is described as follows: Cytotoxicity against human MCF10A cells harboring wild type p53 assessed as reduction in cell viability after 48 hrs by 7AAD-staining based FACS analysis. The class given is toxicity, MCF-10A. Conditions: MCF10A cells harboring wild type p53, read-out: LD50. The essentials:
as §1

Series [15] can be described thus: Cytotoxicity against human KGN cells harboring wild type p53 assessed as reduction in cell viability after 48 hrs by 7AAD-staining based FACS analysis. In kind it is functional. Conditions: read-out: LD50 (the source's name). The essentials:
as §1

The test system of series [16] is MCF7. The series can be described thus: Inhibition of 26S proteasome in human MCF7 cells assessed as accumulation of high molecular weight polyubiquitin-conjugated proteins at 35 nM after 4 hrs by Western blot analysis. The class given is cell-based.
Series [17] is described as follows: Inhibition of chymotrypsin like activity of rabbit 20S proteasome using Suc-Leu-Leu-Val-Tyr-AMC as substrate preincubated for 15 mins followed by substrate addition measured after 2 hrs by fluorescence-based assay. Also on record: species or system Oryctolagus cuniculus.
Series [18] is described as follows: Cytotoxicity against human RD-ES cells harboring p53 mutant assessed as reduction in cell viability after 48 hrs by 7AAD-staining based FACS analysis. The class given is functional. As to conditions: read-out: LD50 (the source's name). The essentials: as §1

Activity calls are given as the source filed them. The rule behind the calls is not given here.

For `CC(C)C[C@H](NC(=O)[C@H](CCc1ccccc1)NC(=O)CN1CCOCC1)C(=O)N[C@@H](Cc1ccccc1)C(=O)N[C@@H](CC(C)C)C(=O)[C@@]1(C)CO1` [CARFILZOMIB], the CC50 at 48 h came to 0.35 µM in series [1], 0.13 µM in series [3], 0.03 µM in [11] and 0.32 µM in series [14]. For the same molecule, the half-life in series [2] lay in the range of 5 to 20 min. Besides, the CC50 in series [4] was determined as 0.33 µM; in [5], 0.06 µM; in series [8] it was 4.5 µM; in series [10] it was 0.08 µM; in series [13], 0.32 µM; in [15], 0.45 µM. The CC50 in series [18] is 0.043 µM. The figures for the IC50 in [6], in series [12] and in [17] were over 25 µM, over 25 µM and 0.0231 µM, respectively. In series [7], the “polyubiquitin accumulation (active/inactive)” value was “Active”. For the same molecule, the inhibition constant (Ki) – broadly, the dissociation constant of the complex between target and ligand, obtained from inhibition or displacement – in series [9] is over 25 µM. Further, the Polyubiquitin-conjugate accumulation result in [16] was “Active”.
